Drawing on ChEMBL document CHEMBL1150607, “Ancistrocongolines A-D, new naphthylisoquinoline alkaloids from ancistrocladus congolensis” (J Nat Prod, 2002), this text covers IC50 for 7 compounds.

Data set [1] in a line: Cytotoxicity against rat L6 cells after 72 hrs by alamar blue assay. The data set is classed as cell-based. To be noted: […]. The method in brief: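 L-6 cells in RPMI 1640 with 10% FBS exposed to serial drug dilutions, protocol closely following the T. b. rhodesiense assay; viability read with Alamar Blue, expressed as IC50.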
On the technique in general: Resazurin is reduced to fluorescent resorufin, in cell work by metabolically active cells.

A further data set has as its system Trypanosoma cruzi. Put plainly: Antitrypanosomal activity against Trypanosoma cruzi Tulahuen strain C2C4 containing galactosidase gene in rat L6 cells after 4 days. The data set is classed as functional, organism-based. To be noted: L6, 96 h. The method in brief:
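L-6 cells seeded 2000/well in RPMI 1640, 10% FBS, 2 mM L-glutamine; after 24 h, 5000 Lac Z trypomastigotes added with serial drug dilutions, 4 days at 37 °C, 5% CO2. CPRG/Nonidet substrate added, colour read at 540 nm after 2–4 h; IC50 from sigmoidal inhibition curve.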

Another data set deals with Plasmodium falciparum. The data set is described as follows: Antimalarial activity against Plasmodium falciparum K1 in human erythrocytes after 48 hrs by [3H]hypoxanthine uptake. The class given is functional, organism-based. The method in brief:
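Infected human red cells with chloroquine/pyrimethamine-resistant K1 strain exposed to serial dilutions 48 h, 37 °C, reduced O2/elevated CO2; [³H]-hypoxanthine then added, 24 h further incubation, harvested on glass fibre filters, scintillation counted. IC50 from sigmoidal inhibition curve; duplicate, repeated at least once.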

The subject of data set [2] is Trypanosoma brucei rhodesiense. The data set is described as follows: Antitrypanosomal activity against Trypanosoma brucei rhodesiense after 72 hrs by alamar blue assay. The data set is classed as functional, organism-based. The method in brief:
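STIB 900 trypanosomes in Minimum Essential Medium with 2-mercaptoethanol and 15% heat-inactivated horse serum, serial drug dilutions, 72 h at 37 °C, 5% CO2; Alamar Blue added, 2–4 h more, fluorescence read ex 530/em 590 nm. Signal expressed as percent of control; IC50 determined.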

For the next data set, the system named is Leishmania donovani. The data set is described as follows: Antileishmanial activity against Leishmania donovani. The class given is functional, organism-based.

Values after ≈ are worked out from the molar mass of the structure shown.

`COc1cc(C)cc2c(-c3c(O)cc(O)c4c3C[C@@H](C)N(C)[C@@H]4C)ccc(O)c12` [ANCISTROCONGOLINE A]: the IC50 at 72 h in data set [1] came out at 90 µg/mL (≈ 229 µM). Also, the IC50 in the data set with Trypanosoma cruzi came to 39.9 µg/mL (≈ 101 µM); with Plasmodium falciparum it was 0.214 µg/mL (≈ 0.544 µM); in data set [2] it was 2.97 µg/mL (≈ 7.55 µM).

Consider `COc1cc(O)c2c(c1-c1ccc(OC)c3c(OC)cc(C)cc13)C[C@@H](C)N(C)[C@@H]2C` [ANCISTROCONGOLINE B], for which, in data set [1], the IC50 at 72 h amounted to 33.4 µg/mL (≈ 79.2 µM). For the same compound, the IC50 stood at 18.8 µg/mL (≈ 44.6 µM) in the data set on Leishmania donovani, 17.4 µg/mL (≈ 41.3 µM) in the data set on Trypanosoma cruzi, 0.158 µg/mL (≈ 0.375 µM) in the data set on Plasmodium falciparum and 2.54 µg/mL (≈ 6.03 µM) in data set [2].

On to `COc1cc(O)c(-c2ccc(OC)c3c(OC)cc(C)cc23)c2c1[C@@H](C)N(C)[C@H](C)C2` [ANCISTROCONGOLINE C], for which the IC50 at 72 h in data set [1] is not below 90 µg/mL. Further, the IC50 was 19.3 µg/mL (≈ 45.8 µM) in the data set on Leishmania donovani, not below 90 µg/mL in the data set with Trypanosoma cruzi, 3 µg/mL (≈ 7.12 µM) in the data set with Plasmodium falciparum and 15.9 µg/mL (≈ 37.7 µM) in data set [2].

On to `COc1c(-c2c(C)cc(OC)c3c(OC)cccc23)c(O)cc2c1[C@@H](C)N[C@H](C)C2` [ANCISTROCONGOLINE D], for which the IC50 at 72 h in data set [1] amounted to 27.7 µg/mL (≈ 68 µM). Moreover, the IC50 in the data set on Leishmania donovani was more than 30 µg/mL; in the data set on Trypanosoma cruzi it was 30.1 µg/mL (≈ 73.9 µM); in the data set on Plasmodium falciparum, 1.98 µg/mL (≈ 4.87 µM); in data set [2], 5.86 µg/mL (≈ 14.4 µM).

In the data set with Plasmodium falciparum, `C[C@@H]1CC[C@H]2[C@@H](C)C(=O)O[C@@H]3O[C@@]4(C)CC[C@@H]1[C@]32OO4` [ARTEMISININ] gave an IC50 of 0.001 µg/mL (≈ 0.00354 µM).

Compound `O=C(Cn1ccnc1[N+](=O)[O-])NCc1ccccc1` [BENZNIDAZOLE] registered an IC50 in the data set on Trypanosoma cruzi of 0.382 µg/mL (≈ 1.47 µM).

Consider `COc1cc(C)cc2c(-c3c(O)cc(O)c4c3C[C@@H](C)N[C@@H]4C)ccc(O)c12` [KORUPENSAMINE A], for which the IC50 at 72 h in data set [1] amounted to 38 µg/mL (≈ 100 µM). In addition, the IC50 amounted to 25.1 µg/mL (≈ 66.1 µM) with Leishmania donovani, 14.5 µg/mL (≈ 38.2 µM) with Trypanosoma cruzi, 0.164 µg/mL (≈ 0.432 µM) in the data set with Plasmodium falciparum and 1.87 µg/mL (≈ 4.93 µM) in data set [2].
